Results as given in paper PMC3472134 (Bioorganic & medicinal chemistry letters, 2012).
“Also recorded” adds a separate entry of the source.

What was measured:
human recombinant HDAC8 [1] = molecular target: T1, human recombinant HDAC8 (Homo sapiens, UniProt Q9BY41); test: HDAC8 inhibition, fluorogenic substrate Fluor de Lys; type: biochemical
T1 sequence (Q9BY41 1-377): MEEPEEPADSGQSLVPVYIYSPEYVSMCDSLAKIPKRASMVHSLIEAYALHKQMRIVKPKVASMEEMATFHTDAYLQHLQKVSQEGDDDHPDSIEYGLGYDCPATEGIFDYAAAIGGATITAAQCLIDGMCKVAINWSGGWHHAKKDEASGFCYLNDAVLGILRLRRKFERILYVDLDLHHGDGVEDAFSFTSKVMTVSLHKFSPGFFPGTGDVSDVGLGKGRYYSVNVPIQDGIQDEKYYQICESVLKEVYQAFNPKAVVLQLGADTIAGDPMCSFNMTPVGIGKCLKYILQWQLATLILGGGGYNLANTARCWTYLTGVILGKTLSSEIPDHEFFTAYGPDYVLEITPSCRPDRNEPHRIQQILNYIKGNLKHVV

recombinant human HDAC3 = recombinant human HDAC3 (Homo sapiens, UniProt O15379); test: HDAC3 inhibition, fluorogenic substrate Boc-Lys; type: biochemical
Sequence of recombinant human HDAC3 (O15379 whole entry): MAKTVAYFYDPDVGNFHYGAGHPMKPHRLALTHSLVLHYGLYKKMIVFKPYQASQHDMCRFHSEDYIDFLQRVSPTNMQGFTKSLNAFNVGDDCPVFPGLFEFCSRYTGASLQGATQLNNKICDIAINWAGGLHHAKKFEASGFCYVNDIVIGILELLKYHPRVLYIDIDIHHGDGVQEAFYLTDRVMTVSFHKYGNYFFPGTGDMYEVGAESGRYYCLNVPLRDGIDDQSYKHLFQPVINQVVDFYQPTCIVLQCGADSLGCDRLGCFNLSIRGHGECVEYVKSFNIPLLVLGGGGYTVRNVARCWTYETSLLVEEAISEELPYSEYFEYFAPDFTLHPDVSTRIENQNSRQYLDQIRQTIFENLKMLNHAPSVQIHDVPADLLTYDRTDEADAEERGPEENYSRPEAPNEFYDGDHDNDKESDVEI
Sequence of recombinant human HDAC3 (Q9Y618 395-489 partner limits assumed): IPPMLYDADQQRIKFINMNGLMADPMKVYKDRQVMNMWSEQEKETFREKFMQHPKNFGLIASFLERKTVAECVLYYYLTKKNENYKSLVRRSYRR

[2] = tested on: nuclear class I HDACs (acetylation status of histone H4) in SH-SY5Y cells; test: Western blot of acetylation of histone H4 in SH-SY5Y cells; type: cell-based; details: 24 h treatment
Outline: (§1)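 SH-SY5Y cells were seeded at 1.0 x 10^5 cells/well and grown to 80% confluence in 1:1 DMEM:OPTI-MEM with 10% FBS and antibiotics. They were exposed to vehicle or rising concentrations of test compound for 24 h at 37 °C, 5% CO2, then lysed in RIPA with protease/phosphatase inhibitors. 20 µg of total protein (BCA) went to SDS-PAGE/PVDF, probed overnight at 4 °C for acetyl-α-tubulin or acetyl-histone H4, with GAPDH; chemiluminescence imaged by CCD.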

[3] = tested on: cytoplasmic HDAC6 (acetylation status of α-tubulin) in SH-SY5Y cells; test: Western blot of acetylation of α-tubulin in SH-SY5Y cells; type: cell-based; details: 24 h treatment
Outline: as §1

human recombinant HDAC8 [4] = molecular target: T1, human recombinant HDAC8; type: binding; details: denaturing conditions, excess of competitor (1f at 50 fold molar excess)
Solubility = type: physicochemical; details: remark on the photolabeling competition experiment

## COC(=O)CCCCCCC(=O)Nc1ccc(OCc2ccccc2)cc1 [1e]
Human recombinant HDAC8 [1]
  IC50: > 66 µM

## COc1cc(COc2ccc(NC(=O)CCCCCCC(=O)OCc3ccc(CN=[N+]=[N-])cc3)cc2)cc(N=[N+]=[N-])c1 [1i, 7-[4-(3-Azido-5-methoxybenzyloxy)phenylcarbamoyl]heptanoicacid-4-azidomethylbenzyl ester]
Recombinant human HDAC3
  IC50: > 66 µM
[2]
  Acetylation status of histone H4: increase acetylation of H4
[3]
  Deacetylation of α-tubulin: did not inhibit; also recorded: not α tubulin

## COc1cc(COc2ccc(NC(=O)CCCCCCC(=O)OCCN=[N+]=[N-])cc2)cc(N=[N+]=[N-])c1 [1h, 7-[4-(3-Azido-5-methoxybenzyloxy)phenylcarbamoyl]heptanoicacid-2-azidoethyl ester]
Recombinant human HDAC3
  IC50: > 66 µM

## COc1ccc(Cn2ccc3ccc(C(=O)NO)cc32)cc1 [PCI34051]
Human recombinant HDAC8 [4]
  Competition with probe 1b, effect on biotinylation of HDAC8: pronounced decrease in biotinylation

## CC(/C=C/C(=O)NO)=C\[C@@H](C)C(=O)c1ccc(N(C)C)cc1 [TSA, Trichostatin A]
Human recombinant HDAC8 [4]
  Competition with probe 1b, effect on biotinylation of HDAC8: pronounced decrease in biotinylation

## COC(=O)CCCCCCC(=O)Nc1ccc(OCc2cc(C)cc(C)c2)cc1 [1f, 7-[4-(3,5-Dimethyl-benzyloxy)phenylcarbamoyl]heptanoic acid methyl ester]
Human recombinant HDAC8 [4]
  Competition with probe 1b, effect on biotinylation of HDAC8: pronounced decrease in biotinylation
Solubility
  Solubility: low solubility
